Measured values from ChEMBL document CHEMBL4425094, “Novel Benzo[a]quinolizidine Analogs Induce Cancer Cell Death through Paraptosis and Apoptosis” (J Med Chem, 2016).

Experiments:
MDA-MB-231 = assay: Cytotoxicity against human MDA-MB-231 cells assessed as cell growth inhibition after 24 hrs by MTT assay; assay type: functional, cell-based; details: MDA-MB-231, 24 h
Method in brief: (§1)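 Cells seeded 24 h in RPMI 1640 + 10% FBS. RWPE-1 was kept in K-SFM with bovine pituitary extract and EGF. Cells then exposed to compounds for 24 h at 37 °C, 5% CO2, with DMSO vehicle and docetaxel as positive control. MTT added for 4 h, absorbance read at 570 nm. Triplicate runs, IC50 reported as mean of three experiments.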

HeLa = assay: Cytotoxicity against human HeLa cells assessed as cell growth inhibition after 24 hrs by MTT assay; assay type: functional, cell-based; method in brief: as §1
K562 = assay: Cytotoxicity against human K562 cells assessed as cell growth inhibition after 24 hrs by MTT assay; assay type: functional, cell-based; details: K562, 24 h; method in brief: as §1
PC-3 = assay: Cytotoxicity against human PC3 cells assessed as cell growth inhibition after 24 hrs by MTT assay; assay type: functional, cell-based; details: PC-3, 24 h; method in brief: as §1
DU-145 = assay: Cytotoxicity against human DU145 cells assessed as cell growth inhibition after 24 hrs by MTT assay; assay type: functional, cell-based; details: DU-145, 24 h; method in brief: as §1
MCF7 = assay: Cytotoxicity against human MCF7 cells assessed as cell growth inhibition after 24 hrs by MTT assay; assay type: functional, cell-based; details: MCF7, 24 h; method in brief: as §1
RWPE-1 = assay: Cytotoxicity against human RWPE1 cells assessed as cell growth inhibition after 24 hrs by MTT assay; assay type: cell-based; details: RWPE-1, 24 h; method in brief: as §1

SMILES	IC50 (MDA-MB-231) [µM]	IC50 (HeLa) [µM]	IC50 (K562) [µM]	IC50 (PC-3) [µM]	IC50 (DU-145) [µM]	IC50 (MCF7) [µM]	IC50 (RWPE-1) [µM]
O[C@H]1C[C@@H](c2ccccc2)N2CCc3cc(OCc4ccccc4)c(OCc4ccccc4)cc3[C@@H]2C1	> 20	> 20	> 20	> 20	> 20	> 20	> 20
C[C@@H]1CC(=O)C[C@H]2c3cc(OCc4cc(C(F)(F)F)cc(C(F)(F)F)c4)c(OCc4cc(C(F)(F)F)cc(C(F)(F)F)c4)cc3CCN12 (relative stereo)	> 20	> 20	> 20	> 20	> 20	> 20	> 20
CC1(C)CC(=O)C[C@H]2c3cc(OCc4ccccc4)c(OCc4ccccc4)cc3CCN21	> 20	> 20	> 20	> 20	> 20	> 20	> 20
CCC[C@@H]1CC(=O)C/C=C(/CC)[C@H]2c3cc(OCc4ccccc4)c(OCc4ccccc4)cc3CCN12 (relative stereo)	> 20	> 20	> 20	> 20	> 20	> 20	> 20
O[C@@H]1C[C@@H](c2ccccc2)N2CCc3ccc(OCc4ccccc4)cc3[C@@H]2C1	> 20	> 20	> 20	> 20	> 20	> 20	> 20
C/C=C/C(=O)CC1c2cc(OCc3cc(C)cc(C)c3)c(OCc3cc(C)cc(C)c3)cc2CCN1C(=O)OC(C)(C)C (stereo unspecified)	> 20	> 20	> 20	> 20	> 20	> 20	> 20
O[C@@H]1C[C@@H](c2ccccc2)N2CCc3cc(OCc4ccccc4)c(OCc4ccccc4)cc3[C@@H]2C1	11.8	11.2	6.96	8.37	12	20.1	40 to 86.8
O=C1C=CN2CCc3cc(OCc4ccccc4)c(OCc4ccccc4)cc3C2C1 (stereo unspecified)	> 20	> 20	> 20	> 20	> 20	> 20	> 20
COc1ccc([C@@H]2C[C@@H](O)C[C@H]3c4cc(OCc5ccccc5)c(OCc5ccccc5)cc4CCN23)cc1OC	1.15	3.46	5.42	1.51	1.59	2	2.08
CC[C@@H]1C[C@@H](O)C/C=C(/C)[C@H]2c3cc(OCc4ccccc4)c(OCc4ccccc4)cc3CCN12	> 20	> 20	> 20	> 20	> 20	> 20	> 20
O[C@@H]1C[C@@H](c2ccccc2)N2CCc3ccccc3[C@@H]2C1	> 20	> 20	> 20	> 20	> 20	> 20	> 20
c1ccc(COc2cc3c(cc2OCc2ccccc2)[C@@H]2CCC[C@@H](c4ccccc4)N2CC3)cc1	> 20	> 20	> 20	> 20	> 20	> 20	> 20
O[C@@H]1C[C@@H](c2ccc(-c3ccccc3)cc2)N2CCc3cc(OCc4ccccc4)c(OCc4ccccc4)cc3[C@@H]2C1	3.28	3.42	3.24	1.16	1.36	0.28	4.42
O[C@]1(c2ccccc2)C[C@@H](c2ccccc2)N2CCc3cc(OCc4ccccc4)c(OCc4ccccc4)cc3[C@@H]2C1	> 20	> 20	> 20	> 20	> 20	> 20	> 20
C[C@@H]1C[C@@H](O)C[C@H]2c3cc(OCc4ccc(C(C)(C)C)cc4)c(OCc4ccc(C(C)(C)C)cc4)cc3CCN12	3.25	2.06	2.04	3.79	2.22	0.86	1.91
C[C@@H]1C[C@H](O)C[C@H]2c3cc4c(cc3CCN12)OCO4	> 20	> 20	> 20	> 20	> 20	> 20	> 20
CC[C@@H]1CC(=O)C[C@H]2c3cc(OCc4ccccc4)c(OCc4ccccc4)cc3CCN12 (relative stereo)	> 20	> 20	> 20	> 20	> 20	> 20	> 20

SMILES	IC50 (MDA-MB-231) [µM]	IC50 (HeLa) [µM]	IC50 (K562) [µM]	IC50 (PC-3) [µM]	IC50 (DU-145) [µM]	IC50 (MCF7) [µM]	IC50 (RWPE-1) [µM]
CCCCCC[C@@H]1C[C@@H](O)C[C@H]2c3cc(OCc4ccccc4)c(OCc4ccccc4)cc3CCN12	> 20	> 20	> 20	> 20	> 20	> 20	> 20
O=C1C[C@@H](c2ccccc2)N2CCc3ccccc3[C@@H]2C1 (relative stereo)	> 20	> 20	> 20	> 20	> 20	> 20	> 20
C[C@@H]1C[C@@H](O)C[C@H]2c3cc(OCc4ccccc4)c(OCc4ccccc4)cc3CCN12	1.15	2.66	1.52	2.81	2.18	2.2	1.84
C[C@@H]1CC(=O)C[C@H]2c3cc(OCc4ccc(C(C)(C)C)cc4)c(OCc4ccc(C(C)(C)C)cc4)cc3CCN12 (relative stereo)	> 20	> 20	> 20	> 20	> 20	> 20	> 20
O[C@H]1C[C@@H](c2ccc(-c3ccccc3)cc2)N2CCc3cc(OCc4ccccc4)c(OCc4ccccc4)cc3[C@@H]2C1	> 20	> 20	> 20	> 20	> 20	> 20	> 20
C[C@@H]1C[C@H](O)C[C@H]2c3cc(OCc4cccc(F)c4)c(OCc4cccc(F)c4)cc3CCN12	1.23	1.31	1.08	1.36	3.05	0.62	4.45
O[C@H]1C[C@@H](c2ccccc2)N2CCc3ccc(OCc4ccccc4)cc3[C@@H]2C1	> 20	> 20	> 20	> 20	> 20	> 20	> 20
C[C@]1(O)C[C@@H](c2ccccc2)N2CCc3cc(OCc4ccccc4)c(OCc4ccccc4)cc3[C@@H]2C1	> 20	> 20	> 20	> 20	> 20	> 20	> 20
Cc1cc(C)cc(COc2cc3c(cc2OCc2cc(C)cc(C)c2)[C@@H]2CC(=O)C[C@@H](C)N2CC3)c1 (relative stereo)	> 20	> 20	> 20	> 20	> 20	> 20	> 20
COc1cc([C@@H]2CC(=O)C[C@H]3c4cc(OCc5ccccc5)c(OCc5ccccc5)cc4CCN23)cc(OC)c1OC (relative stereo)	> 20	> 20	> 20	> 20	> 20	> 20	> 20
C[C@@H]1C[C@@](C)(O)C[C@H]2c3cc(OCc4ccc(Br)cc4)c(OCc4ccc(Br)cc4)cc3CCN12	1.2	1.88	1.79	0.79	1.97	0.84	2.95
COc1cc([C@@H]2C[C@H](O)C[C@H]3c4cc(OCc5ccccc5)c(OCc5ccccc5)cc4CCN23)cc(OC)c1OC	> 20	> 20	> 20	> 20	> 20	> 20	> 20
C[C@@H]1C[C@@](C)(O)C[C@H]2c3cc(OCc4ccc(C(C)(C)C)cc4)c(OCc4ccc(C(C)(C)C)cc4)cc3CCN12	0.98	0.91	1.35	1.11	1.46	2.61	4.03
COc1ccc([C@@H]2C[C@@H](O)C[C@H]3c4cc(OCc5cc(F)cc(F)c5)c(OCc5cc(F)cc(F)c5)cc4CCN23)cc1OC	1.3	4.67	3.92	1.71	3.96	3.52	2.24
COc1cc([C@@H]2C[C@@H](O)C[C@H]3c4cc(OCc5ccccc5)c(OCc5ccccc5)cc4CCN23)cc(OC)c1OC	> 20	> 20	> 20	> 20	> 20	> 20	> 20
O=C1C[C@@H](c2ccccc2)N2CCc3ccc(OCc4ccccc4)cc3[C@@H]2C1 (relative stereo)	> 20	> 20	> 20	> 20	> 20	> 20	> 20
